Rad51 HR inh = Rad51 (human) homologous recombination inhibition | Q06609 | AID 1385 | hRad51 DNA strand exchange, fluorescence dequenching | inhibition, % at 10 µM | actives 0.085% (n = 200,000);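 active = inhibition above 40% at the single screening dose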;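 note: 0% = DMSO control wells and 100% = blanks with heterologous ssDNA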
Target sequence (Q06609 whole entry, looked up): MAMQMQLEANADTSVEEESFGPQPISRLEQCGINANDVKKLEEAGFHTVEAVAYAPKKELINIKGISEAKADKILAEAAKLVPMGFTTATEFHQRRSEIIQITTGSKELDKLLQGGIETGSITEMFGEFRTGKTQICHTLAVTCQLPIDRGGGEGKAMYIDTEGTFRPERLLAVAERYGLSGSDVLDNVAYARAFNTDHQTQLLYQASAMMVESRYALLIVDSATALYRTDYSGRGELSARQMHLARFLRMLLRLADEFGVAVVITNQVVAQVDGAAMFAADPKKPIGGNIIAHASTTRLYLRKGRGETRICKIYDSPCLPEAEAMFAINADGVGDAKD
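System: hRad51 filaments on single-stranded DNA; reagent: Fluorescein- and BHQ1-tagged 47-mer duplex; compound dosing: one concentration, 10 µM final; timing: filaments 15 min 37 °C, then compound 30 min; measured by: fluorescein emission 520 nm, excitation 485 nm; benchmarks: per-plate controls and blanks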
HIF act = HIF pathway transcriptional activation; activation, % at 7.5 µM (by protocol); U2OS HRE-luciferase reporter, luminescence; normalized: DMSO 0%, desferrioxamine 100%; actives 0.32% (n = 300,000);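 active = mean activation of at least 10% of the iron chelator positive control signal, with at least half of replicates also reaching 10%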
FXN GAA850 act = frataxin GAA850 promoter activation. HEK293 lucGAA850 FXN promoter luciferase reporter, 24 h; percent of 10 µM SAHA response. activation, % at 6 µM. actives 0.56% (n = 360,000);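 active = activation above the average of all compounds screened plus 3 SD, cutoff fixed separately per campaign, cut at about 7.5% in these data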;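 note: 0% = DMSO wells and 100% = 10 µM SAHA wells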
Hsp70 act = switches on Hsp70 transcription. HeLa Hsp70 promoter luciferase reporter, luminescence; scaled: vehicle 0, proteasome-inhibitor control 100%. AID 1203. actives 0.04% (n = 200,000). activation, % at 10 µM;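 active = activation above the mean across all tested compounds plus 3 SD, cutoff set per campaign, cut at about 5.5% in these data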;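 note: 100% = MG132 at 30 µM as the positive control and 0% = DMSO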
ABHD5 PLIN5 PPI = blocks binding of human ABHD5 to perilipin-5 | AID 602281 | actives 0.78% (n = 360,000) | Split G. princeps luciferase complementation, luminescence, 4 h | Q00G26+Q8WTS1 | inhibition, % at 4 µM;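 active = inhibition above the mean inhibition across every tested compound plus 3 SD, cut at about 22% in these data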;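 note: 0% = DMSO only wells and the 100% control is not disclosed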
TAG inh = reduces triacylglycerol accumulation in H9c2 cells. Nile Red lipid (TAG) fluorescence; cells loaded with 200 µM oleic acid. inhibition, % at 12.5 µM. actives 0.66% (n = 230,000). AID 651582;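 active = pattern-corrected inhibition of lipid staining of at least 50% with the nuclear-stain viability signal not falling by more than 50%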;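 note: 0% = DMSO wells and 100% = triacsin C control wells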
Numbers without * were called inactive; . = no result shown. A selection: hits, their analogues and other compounds. The true share with any hit is near 1.9%.

SMILES	Rad51 HR inh	HIF act	FXN GAA850 act	Hsp70 act	ABHD5 PLIN5 PPI	TAG inh
CCOC(=O)c1cccc(Nc2nc(-c3cccnc3)nc3ccccc23)c1	.	0.6	-2.5	-0.2	-5.8	52.9*
CN(C(=O)COC(=O)c1ccccc1OCc1ccc(F)cc1)C1CCS(=O)(=O)C1 (stereo unspecified)	.	.	1.9	.	5.8	-17.7
CCN(CC)S(=O)(=O)c1ccc(N2CCOCC2)c(NC(=O)c2cccc3ccccc23)c1	5.0	46.3*	-2.2	-0.4	2.1	.
COc1cc2ccccc2cc1C(=O)Nc1ccc(O)cc1	.	-5.3	6.7	.	-23.1	-5.7
NC(=S)NN=Cc1nccc2c(C(F)(F)C(F)(F)C(F)(F)F)cccc12	.	.	-7.5	.	-10.2	73.6*
COc1ccc(/C=N/NC(=O)C(=O)N2CCN(c3ccccc3OC)CC2)cc1	-5.4	-0.1	8.4*	-0.5	2.5	.
Cc1ccc(OCc2ccccc2C)c([N+](=O)[O-])n1	.	0.0	5.3	.	-2.0	.
COc1cc(CCC(=O)NCCc2ccc(F)cc2)cc(OC)c1OC	.	0.0	1.3	.	3.7	11.6
COCCCN1C(=O)C(CC(=O)NC(c2ccccc2)c2ccccc2)CC(C(=O)N2CCCCCC2)=C1C (stereo unspecified)	.	.	.	.	3.1	.
CCOc1cccc2sc(N(CCN(C)C)C(=O)c3cc4ccccc4cc3OC)nc12	.	-1.0	-0.2	.	23.0*	.
COc1ccc(/C=N/NC(=O)c2ccccc2O)cc1CSc1ccccn1	0.9	196.7*	-0.7	-0.3	3.8	.
COc1ccc(-c2nn(-c3ccccc3)cc2C(=O)O)cc1N	.	-2.1	1.2	.	4.7	.
CC(C)(CO)NCc1ccc(Br)cc1	43.5*	0.1	0.4	0.7	-1.7	6.3
Cc1ccsc1C(=O)OCC(=O)NC1CCCCC1C (stereo unspecified)	.	.	1.4	.	1.0	15.4
C/C(=N\OCc1nc2ccccc2c(=O)n1/N=C/c1cc([N+](=O)[O-])ccc1O)c1ccccc1	.	10.2*	-0.8	.	-3.9	22.0
COc1ccc(Cc2nc3ccc(C(=O)NCCc4cccc(C)n4)cc3o2)cc1	.	-0.3	1.2	.	0.3	.
COc1cc(NC(=O)c2cccs2)c(OC)cc1NC(=O)CCC(=O)Nc1ccc(C)cc1	.	-0.6	-3.1	.	2.3	.
CCOC(=O)c1sc(=S)n(Cc2ccccc2)c1C	-1.9	-0.5	0.5	.	0.7	7.2
S=C(Nc1ccc(Cl)cc1)Nc1ccc2cn[nH]c2c1	-0.2	10.4*	0.5	0.0	-7.0	-2.9
CCN(CC)CCn1c2ccccc2c2cnc(N)c(C#N)c21	12.2	24.9*	-2.9	0.0	2.9	1.5
CC(C)c1ccc(NC(=O)CCNC(=O)Cn2cnc3ccccc3c2=O)cc1	.	-0.3	-0.8	.	4.4	.
O=C(CBr)c1ccc([N+](=O)[O-])c(CS(=O)(=O)c2ccc(Cl)cc2)c1	.	-0.6	-1.1	.	26.9*	.
Cc1ccc2nc(N(CCCN(C)C)C(=O)CCc3ccccc3)sc2c1	-0.6	-3.1	0.6	-0.5	22.0*	.
O=[N+]([O-])c1ccc(N=Nc2ccc(O)c3ccccc23)cc1	.	.	-0.8	.	-9.6	55.9*
N#Cc1cn(Cc2cccc(Cl)c2)c2ccccc12	12.8	-0.4	0.8	-0.2	-0.8	6.4
SMILES	Rad51 HR inh	HIF act	FXN GAA850 act	Hsp70 act	ABHD5 PLIN5 PPI	TAG inh
COc1ccc(Cc2nnc(SCC(=O)Nc3ccc(C)cc3)n(N)c2=O)cc1	.	-0.5	1.6	.	0.5	58.9*
Cc1ccc(NC(=S)N/C(=N/S(=O)(=O)c2ccccc2)c2ccccc2)cc1	-2.2	10.3*	6.3	-0.4	-5.2	0.9
O=c1c2cc([N+](=O)[O-])ccc2sn1-c1ccccc1	.	.	-1.0	.	-10.2	-5.2
COc1ccc(NC(=S)Nc2ccc3nsnc3c2)cc1	-2.0	-1.1	4.1	0.4	23.1*	.
Cc1ccc(CNC(=O)NC2CCCCC2)cc1	-1.5	18.0*	4.6	-0.3	-1.5	-0.1
Cc1ccc(S(=O)(=O)NCc2ccco2)cc1C(N)=O	-2.0	0.0	3.2	-0.5	1.7	-13.3
CCOc1ccc(NC(=O)C2CCN(S(=O)(=O)c3ccc4c(c3)N(C(C)=O)CCO4)CC2)cc1	.	24.7*	0.6	.	-6.4	.
COc1ccc(C2=NS(=O)(=O)N(C)C(C(=O)NC3CCCC3)=C2)cc1OC	.	0.0	-3.1	.	-6.5	0.6
CC1CCCN(C(=O)COC(=O)Cc2c(F)cccc2Cl)C1 (stereo unspecified)	.	1.4	0.6	.	-3.6	.
Oc1ccccc1-c1nc(NCCN2CCOCC2)c2ccccc2n1	-1.3	0.1	-2.5	0.1	22.3*	16.1
CC1=C([N+](=O)[O-])C(c2ccccc2)C2=C(N1)c1ccccc1C2=O (stereo unspecified)	4.0	0.2	7.5	-0.2	-20.8	59.8*
CCOC(=O)c1c(NC(=O)CN2C(=O)NC3(CCC(C)CC3)C2=O)sc(C)c1-c1ccc(C)cc1 (stereo unspecified)	-2.8	39.0*	0.1	0.3	0.2	.
CC(C)(C)c1ccc(C(=O)N2CCN(c3ncccn3)CC2)cc1	.	0.2	0.5	.	1.8	.
Nc1ncnc2c1ncn2[C@@H]1O[C@H](CNCc2ccccc2)[C@@H](O)[C@H]1O	.	.	1.6	.	-0.6	-8.6
COc1cc(/C=N\Nc2nc3ccccc3[nH]2)cc(OC)c1OC	3.1	0.4	-5.2	-0.4	1.3	11.0
CC(=O)Nc1c(Br)cc2c(c1Br)Cc1cc(Br)ccc1-2	.	.	1.9	.	2.2	9.3
COc1ccc(NC(=O)CCNC(=O)Cn2ccc3ccccc3c2=O)cc1Cl	.	-1.3	0.0	.	3.5	.
COc1ccc(N2CCN(C(=O)c3cn(C)c(=O)c4c3c3ccccc3n4C)CC2)cc1	132.4*	-0.2	0.0	0.0	7.6	.
Cc1ccc(C(=O)CSc2cnc3ccccc3n2)cc1C	6.9	-0.4	-5.5	-0.4	-10.8	-6.7
Cc1cccc(NC(=O)C2CCN(S(=O)(=O)c3c(C)noc3/C=C/c3ccco3)CC2)n1	4.8	0.0	-0.5	-0.3	23.0*	.
Oc1ccc(CN2CCN(Cc3ccccc3)CC2)c2cccnc12	1.9	10.9*	1.2	0.2	6.0	9.0
Cc1ccccc1NC(=O)NCC1CCCO1 (stereo unspecified)	42.4*	0.1	-0.2	-0.1	3.5	12.9
FC(F)(F)c1cnc(N2CCN(C(=S)NCc3ccccc3)CC2)c(Cl)c1	8.3	44.5*	0.4	.	-8.8	-2.1
CCOC(=O)c1c(NC(C)=O)sc2c1CCC(C=NCCCN(CC)CC)=C2Sc1ccccc1	-8.1	-1.4	0.4	-0.3	48.3*	-16.3
CCNC(=O)n1nccc1C(C)Oc1ccccc1 (stereo unspecified)	-6.0	-0.4	4.7	0.1	2.6	0.5
Cc1ccccc1NC(=O)CN(C)S(=O)(=O)c1ccc(-c2ccc(=O)[nH]n2)s1	.	519.2*	2.5	.	3.4	.
Cc1ccc(C(=O)Nc2ccccc2C(=O)NCc2ccco2)cc1S(=O)(=O)N1CCCCC1	-4.5	0.2	-1.1	-0.2	-0.3	14.3
O=C(C[C@H]1C[C@H](C(=O)N2CCCCC2)[C@@]2(CCc3ccccc3)c3[nH]c4cc(-c5ccco5)ccc4c3CCN2C1=O)NCc1cccc(C(F)(F)F)c1	.	.	0.2	.	22.0	57.6*
CCN(CC)S(=O)(=O)c1ccc(N/N=C(\C)c2ccc(OC)cc2O)nc1	27.8	9.6*	-2.0	.	2.5	35.3
